Experiments:
[1] = Oral bioavailability in human; assay type: ADME, organism-based; settings: in silico prediction
MDA-MB-468 = assay: Growth inhibition of human MDA-MB-468 cells at 10 uM after 48 hrs by sulforhodamine B assay; assay type: functional; settings: MDA-MB-468, 48 h, read-out: GI
How it was run: (§1)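 Single-dose screen at 10 µM across the NCI 60 panel. Cells in RPMI 1640 with 5% FBS and 2 mM L-glutamine, plated at 5000–40,000/well and preincubated 24 h at 37 °C, 5% CO2. Drug in DMSO, 48 h exposure. Fixed with TCA, stained with SRB, A515 read. Percent growth is taken relative to untreated control, and inhibition is 100 minus growth.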

[2] = Growth inhibition of human Hs 578T cells at 10 uM after 48 hrs by sulforhodamine B assay; assay type: functional; settings: read-out: GI
How it was run: (§2)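 NCI-60 one-dose primary screen at a single 10 µM concentration. Cells in RPMI 1640 with 5% FBS, preincubated 24 h at 37 °C, 5% CO2. Drug exposure 48 h, then TCA fixation, SRB staining and absorbance at 515 nm. Percent growth calculated against time-zero and untreated control wells, then converted to percent growth inhibition.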

PC-3 = assay: Growth inhibition of human PC3 cells at 10 uM after 48 hrs by sulforhodamine B assay; assay type: functional; settings: PC-3, 48 h, read-out: GI; how it was run: as §1
DU-145 = assay: Growth inhibition of human DU145 cells at 10 uM after 48 hrs by sulforhodamine B assay; assay type: functional; settings: DU-145, 48 h, read-out: GI
How it was run: (§3)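 Single-dose NCI-60 prescreen at 10 µM for 48 h at 37 °C and 5% CO2, using cells grown in RPMI 1640 with 5% FBS and 2 mM glutamine. Protein was measured by SRB after TCA fixation: 10% final for adherent lines, 16% for suspension lines. Absorbance was read at 515 nm. Percent growth inhibition was obtained by subtracting percent growth from 100.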

TK-10 = assay: Growth inhibition of human TK10 cells at 10 uM after 48 hrs by sulforhodamine B assay; assay type: functional; settings: TK-10, 48 h, read-out: GI; how it was run: as §1
UO-31 = assay: Growth inhibition of human UO31 cells at 10 uM after 48 hrs by sulforhodamine B assay; assay type: functional; settings: UO-31, 48 h, read-out: GI; how it was run: as §1
RXF 393 = assay: Growth inhibition of human RXF393 cells at 10 uM after 48 hrs by sulforhodamine B assay; assay type: functional; settings: RXF 393, 48 h, read-out: GI; how it was run: as §1
SN12C = assay: Growth inhibition of human SN12C cells at 10 uM after 48 hrs by sulforhodamine B assay; assay type: functional; settings: read-out: GI; how it was run: as §1
A498 = assay: Growth inhibition of human A498 cells at 10 uM after 48 hrs by sulforhodamine B assay; assay type: functional; settings: A498, 48 h, read-out: GI; how it was run: as §3
ACHN = assay: Growth inhibition of human ACHN cells at 10 uM after 48 hrs by sulforhodamine B assay; assay type: functional; settings: read-out: GI; how it was run: as §3
SK-OV-3 = assay: Growth inhibition of human SKOV3 cells at 10 uM after 48 hrs by sulforhodamine B assay; assay type: functional; settings: SK-OV-3, 48 h, read-out: GI; how it was run: as §1
786-0 = assay: Growth inhibition of human 786-0 cells at 10 uM after 48 hrs by sulforhodamine B assay; assay type: functional; settings: 786-0, 48 h, read-out: GI; how it was run: as §3
OVCAR-8 = assay: Growth inhibition of human OVCAR8 cells at 10 uM after 48 hrs by sulforhodamine B assay; assay type: functional; settings: OVCAR-8, 48 h, read-out: GI; how it was run: as §1
OVCAR-4 = assay: Growth inhibition of human OVCAR4 cells at 10 uM after 48 hrs by sulforhodamine B assay; assay type: functional; settings: OVCAR-4, 48 h, read-out: GI; how it was run: as §1
OVCAR-5 = assay: Growth inhibition of human OVCAR5 cells at 10 uM after 48 hrs by sulforhodamine B assay; assay type: functional; settings: OVCAR-5, 48 h, read-out: GI; how it was run: as §1
OVCAR-3 = assay: Growth inhibition of human OVCAR3 cells at 10 uM after 48 hrs by sulforhodamine B assay; assay type: functional; settings: OVCAR-3, 48 h, read-out: GI; how it was run: as §1
UACC-257 = assay: Growth inhibition of human UACC257 cells at 10 uM after 48 hrs by sulforhodamine B assay; assay type: functional; settings: UACC-257, 48 h, read-out: GI; how it was run: as §1
UACC-62 = assay: Growth inhibition of human UACC62 cells at 10 uM after 48 hrs by sulforhodamine B assay; assay type: functional; settings: UACC-62, 48 h, read-out: GI; how it was run: as §1
SK-MEL-5 = assay: Growth inhibition of human SK-MEL-5 cells at 10 uM after 48 hrs by sulforhodamine B assay; assay type: functional; settings: SK-MEL-5, 48 h, read-out: GI; how it was run: as §1
MDA-MB-435 = assay: Growth inhibition of human MDA-MB-435 cells at 10 uM after 48 hrs by sulforhodamine B assay; assay type: functional; settings: MDA-MB-435, 48 h, read-out: GI; how it was run: as §1
Malme-3M = assay: Growth inhibition of human MALME-3M cells at 10 uM after 48 hrs by sulforhodamine B assay; assay type: functional; settings: read-out: GI; how it was run: as §1
U-251 = assay: Growth inhibition of human U251 cells at 10 uM after 48 hrs by sulforhodamine B assay; assay type: functional; settings: U-251, 48 h, read-out: GI; how it was run: as §1
LOX IMVI = assay: Growth inhibition of human LOXIMVI cells at 10 uM after 48 hrs by sulforhodamine B assay; assay type: functional; settings: read-out: GI; how it was run: as §1
SNB-19 = assay: Growth inhibition of human SNB19 cells at 10 uM after 48 hrs by sulforhodamine B assay; assay type: functional; settings: SNB-19, 48 h, read-out: GI; how it was run: as §1
SF-539 = assay: Growth inhibition of human SF539 cells at 10 uM after 48 hrs by sulforhodamine B assay; assay type: functional; settings: SF-539, 48 h, read-out: GI; how it was run: as §1
HT-29 = assay: Growth inhibition of human HT-29 cells at 10 uM after 48 hrs by sulforhodamine B assay; assay type: functional; settings: HT-29, 48 h, read-out: GI; how it was run: as §2
HCT-116 = assay: Growth inhibition of human HCT116 cells at 10 uM after 48 hrs by sulforhodamine B assay; assay type: functional; settings: HCT-116, 48 h, read-out: GI; how it was run: as §2
[3] = Growth inhibition of human HCC2998 cells at 10 uM after 48 hrs by sulforhodamine B assay; assay type: functional; settings: HCC 2998, 48 h, read-out: GI; how it was run: as §2
NCI-H322M = assay: Growth inhibition of human NCI-H322M cells at 10 uM after 48 hrs by sulforhodamine B assay; assay type: functional; settings: read-out: GI; how it was run: as §1
HOP-62 = assay: Growth inhibition of human HOP62 cells at 10 uM after 48 hrs by sulforhodamine B assay; assay type: functional; settings: HOP-62, 48 h, read-out: GI; how it was run: as §2
NCI-H23 = assay: Growth inhibition of human NCI-H23 cells at 10 uM after 48 hrs by sulforhodamine B assay; assay type: functional; settings: NCI-H23, 48 h, read-out: GI; how it was run: as §1
SR = assay: Growth inhibition of human SR cells at 10 uM after 48 hrs by sulforhodamine B assay; assay type: functional; settings: read-out: GI; how it was run: as §1
MOLT-4 = assay: Growth inhibition of human MOLT4 cells at 10 uM after 48 hrs by sulforhodamine B assay; assay type: functional; settings: MOLT-4, 48 h, read-out: GI; how it was run: as §1
K562 = assay: Growth inhibition of human K562 cells at 10 uM after 48 hrs by sulforhodamine B assay; assay type: functional; settings: K562, 48 h, read-out: GI; how it was run: as §1

Row | SMILES | bioavailability [1] [%] | inhibition of growth at 10 µM (MDA-MB-468) [%] | inhibition of growth at 10 µM [2] [%] | inhibition of growth at 10 µM (PC-3) [%] | inhibition of growth at 10 µM (DU-145) [%] | inhibition of growth at 10 µM (TK-10) [%] | inhibition of growth at 10 µM (UO-31) [%] | inhibition of growth at 10 µM (RXF 393) [%] | inhibition of growth at 10 µM (SN12C) [%] | inhibition of growth at 10 µM (A498) [%] | inhibition of growth at 10 µM (ACHN) [%] | inhibition of growth at 10 µM (SK-OV-3) [%] | inhibition of growth at 10 µM (786-0) [%] | inhibition of growth at 10 µM (OVCAR-8) [%] | inhibition of growth at 10 µM (OVCAR-4) [%] | inhibition of growth at 10 µM (OVCAR-5) [%] | inhibition of growth at 10 µM (OVCAR-3) [%] | inhibition of growth at 10 µM (UACC-257) [%] | inhibition of growth at 10 µM (UACC-62) [%] | inhibition of growth at 10 µM (SK-MEL-5) [%] | further results
1 | O=C(NS(=O)(=O)c1ccc2nc(-c3ccccc3)c(-c3ccccc3)nc2c1)c1ccccc1 | 100 | 40.2 | 17 | 41.9 | 6.85 | 2.54 | 15.2 | 39.1 | 17.4 | 42.2 | 11.8 | 12.8 | 16.5 | 8.02 | 16.5 | 8.43 | 19.2 | 15.2 | 19.6 | 48.9 | inhibition of growth at 10 µM (MDA-MB-435): 12.9%; inhibition of growth at 10 µM (Malme-3M): 7.67%; inhibition of growth at 10 µM (U-251): 21.6%; inhibition of growth at 10 µM (LOX IMVI): 20.5%; inhibition of growth at 10 µM (SNB-19): 22%; inhibition of growth at 10 µM (SF-539): 3.89%; inhibition of growth at 10 µM (HT-29): 48.4%; inhibition of growth at 10 µM (HCT-116): 36.7%; inhibition of growth at 10 µM [3]: 15.3%; inhibition of growth at 10 µM (NCI-H322M): 20.9%; inhibition of growth at 10 µM (HOP-62): 2.87%; inhibition of growth at 10 µM (NCI-H23): 19.6%; inhibition of growth at 10 µM (SR): 71.1%; inhibition of growth at 10 µM (MOLT-4): 44.9%; inhibition of growth at 10 µM (K562): 45.8%
2 | O=S(=O)(Nc1cccc2ccccc12)c1ccc2nc(-c3ccccc3)c(-c3ccccc3)nc2c1 | 100 | 54.9 | 24 | 41.8 | 10.9 | 6.34 | 17.9 | 48.6 | 8.87 | 31.9 | 21.9 | 5.86 | 4.34 | 20.6 | 31.2 | 2.98 | 30.9 | 21.7 | 28.9 | 48.6 | inhibition of growth at 10 µM (MDA-MB-435): 20.4%; inhibition of growth at 10 µM (Malme-3M): 9.98%; inhibition of growth at 10 µM (U-251): 7.23%; inhibition of growth at 10 µM (LOX IMVI): 32.9%; inhibition of growth at 10 µM (SNB-19): 9.78%; inhibition of growth at 10 µM (SF-539): 5.57%; inhibition of growth at 10 µM (HT-29): 82.5%; inhibition of growth at 10 µM (HCT-116): 49.9%; inhibition of growth at 10 µM [3]: 4.56%; inhibition of growth at 10 µM (NCI-H322M): 22.2%; inhibition of growth at 10 µM (HOP-62): 2.24%; inhibition of growth at 10 µM (NCI-H23): 21.3%; inhibition of growth at 10 µM (SR): 81.1%; inhibition of growth at 10 µM (MOLT-4): 47.8%; inhibition of growth at 10 µM (K562): 49.6%

Source: ChEMBL document CHEMBL2407075, “Sulphonamido-quinoxalines: search for anticancer agent” (Eur J Med Chem, 2013)
